# V1aR counter: V1a receptor agonism, counter-screen for OXTR agonists. P37288. CHO-V1R cells, Fluo-8 calcium fluorescence, agonist mode; 0% DMSO, 100% 3 nM vasopressin. activation, % at 3 µM. 0.25% of 320,000 active. AID 2797;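 active means activation above the mean activation of all tested compounds plus 3 SD, per screening run, cut at about 20% in these data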;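 further: signal is peak over basal fluorescence ratio across a 100 second FLIPR read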
# OXTR potentiate: potentiators of human oxytocin receptor; P30559; CHO-OTR cells, Fluo-8 calcium fluorescence, potentiator mode; 0% = oxytocin EC15, 100% = EC100; activation, % at 3 µM; 0.061% of 320,000 active; AID 2445;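 active means activation above that plate's cutoff, the mean activation of tested compounds plus 3 SD, cut at about 6.6% in these data, passing the limit was not always enough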;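 further: 100% uses oxytocin at 75 nM as the full agonist control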
# Target sequence (P30559 whole entry, looked up): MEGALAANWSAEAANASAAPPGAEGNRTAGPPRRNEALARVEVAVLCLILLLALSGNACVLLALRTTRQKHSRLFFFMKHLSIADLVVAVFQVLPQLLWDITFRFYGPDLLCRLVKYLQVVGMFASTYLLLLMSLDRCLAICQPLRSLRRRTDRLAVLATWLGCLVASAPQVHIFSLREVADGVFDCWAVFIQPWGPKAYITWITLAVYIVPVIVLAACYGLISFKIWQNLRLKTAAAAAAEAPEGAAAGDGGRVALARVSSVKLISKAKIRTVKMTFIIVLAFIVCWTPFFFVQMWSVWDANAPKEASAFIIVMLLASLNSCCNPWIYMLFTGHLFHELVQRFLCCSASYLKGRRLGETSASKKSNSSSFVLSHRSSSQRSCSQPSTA
#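 assay system = CHO-OTR cells, human receptor | schedule = compound 6 min at room temperature before oxytocin, 100 s read | detection = Fluo-8 intracellular calcium fluorescence, ex 470-495, em 515-575 nm | evaluation = normalized max/min fluorescence ratio, % activation | control set = EC15 oxytocin alone as 0%, 75 nM oxytocin (EC100) as 100%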
# TRPN1 ag: activates the zebrafish TRPN1 channel. HEK293 zebrafish TRPN1-YFP, Fluo-8 calcium fluorescence; 100% = response to 87 µM carbachol. activation, % at 3 µM. 0.18% of 220,000 active;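 active means activation above its plate's cutoff, the mean activation of test wells on that plate plus 3 SD, cut at about 19% in these data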;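 further: 0% = DMSO alone and 100% = 87 µM carbachol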
#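 Assay system: Zebrafish TRPN1-YFP in HEK293 cells | Incubation: Dye loading 1 h at 37 °C, then 30 min room temperature | Measured by: Kinetic Fluo-8 fluorescence, ex 470-495, em 515-575 nm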
# OXTR agonist: agonists of human oxytocin receptor. P30559. CHO-OTR cells, Fluo-8 calcium fluorescence; normalized: DMSO 0%, oxytocin 100%. activation, % at 3 µM. 0.32% of 320,000 active;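 active means activation above the mean of all tested compounds plus 3 SD, cutoff set per screening run, cut at about 20% in these data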;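 further: peak over basal fluorescence ratio from a 100 s FLIPR kinetic read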
# TRPML3 agonist: activates the human TRPML3 channel; Q8TDD5; HEK293 TRPML3-YFP, Fluo-8 calcium fluorescence; 100% = the carbachol control signal; activation, % at 3 µM; 0.29% of 220,000 active;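 active means activation above its plate's cutoff, the mean activation of the plate's test wells plus 3 SD, cut at about 12% in these data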;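 further: 0% = DMSO only wells and 100% = carbachol wells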
#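 Material: HEK293 cells stably carrying human TRPML3-YFP; compound dosing: single dose, 3 µM final nominal compound, 0.3% DMSO final; incubation: 1-h 37 °C dye load, 5-s basal, 120-s post-compound reads; technique: Fluo-8 intracellular calcium fluorescence, excitation 470-495 nm, emission 515-575 nm; read-out basis: percent activation from peak-to-basal fluorescence ratio, scaled between DMSO and carbachol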
# Starred values were filed as active, the others as inactive; / = no result given. Only some compounds are listed: those with a hit (about 0.58% of all), similar ones and a draw of the others.
SMILES,V1aR counter,OXTR potentiate,TRPN1 ag,OXTR agonist,TRPML3 agonist
CCN(CC)c1ccc(/C=C(\C#N)C(=O)c2ccc(Br)cc2)cc1,70*,-11,10,133*,6
CC(=O)Nc1ccc(OCC(O)Cn2c3ccccc3c3ccccc32)cc1 (stereo unspecified),20,-16,8,17,3
O=C(NC(=S)NNC(=O)c1ccccc1O)c1ccc(F)cc1,32*,-26,/,34*,/
O=C(Nc1cccc(F)c1)N1CCN(C(=O)c2ccco2)CC1,1,0,/,0,/
COc1cccc(NC(=O)c2nnn(CC(=O)Nc3cc(C)cc(C)c3)c2N)c1,2,-12,/,5,/
Cc1noc(C)c1NC(=O)Nc1ccc2c(c1)C(=O)N([C@@H](C)CO)C[C@@H](C)[C@@H](CN(C)Cc1ccc3c(c1)OCO3)O2,1,-3,/,0,/
COc1ccc(C(OCC(O)CNCCc2ccc(S(N)(=O)=O)cc2)c2ccc(OC)cc2)cc1 (stereo unspecified),0,-12,/,2,/
O=C(O)c1ccccc1C(=O)Nc1cccc([N+](=O)[O-])c1,0,4,-2,2,1
CC(C)c1c(C(=O)N/N=C/c2ccc(C(F)(F)F)cc2)nnn1-c1nonc1N,79*,-8,/,66*,/
CC[n+]1c(/C=C2\Sc3ccccc3N2C)ccc2cccc(C)c21,/,/,42*,/,18*
CN1/C(=C\C=C2/SC(=S)NC2=O)C(C)(C)c2ccccc21,100*,-18,33*,123*,19*
COc1cccc(-c2c(C(=O)N/N=C/c3cccs3)nnn2-c2nonc2N)c1,28*,-8,/,21*,/
COc1cc(NC(=O)c2cccc(S(=O)(=O)N3CCCCC3)c2)cc(OC)c1OC,2,-3,/,0,/
N#Cc1ccc(-c2nc3ccc(Br)cc3c(=O)n2O)cc1,1,-1,/,1,/
Cc1ccc(N/N=C(\C#N)C(N)=S)cc1C,14,-33,24*,17,13*
O=C(c1cc(Br)ccc1O)N1CCN(S(=O)(=O)Cc2ccccc2)CC1,11,-5,/,9,/
COc1ccc(Cc2nnc(SCC(=O)Nc3ccc(N4CCOCC4)cc3)n2C)cc1,1,-4,/,0,/
COc1ccc(CCN2CC(C(=O)NCCN3CCOC3=O)CCC2=O)cc1 (stereo unspecified),0,6,/,0,/
CC(C)S(=O)(=O)c1csc(NC(=O)Nc2ccc(Cl)cc2)c1,17,-18,21*,10,7
O=C(CCN=C1NS(=O)(=O)c2ccccc21)OCC(=O)c1ccc(F)cc1,4,-5,/,2,/
Cc1ccc(N=Cc2sc(O)c3ccccc23)cc1,37*,-14,13,29*,8
CN1/C(=C\C=C2/SC(=S)N(CC(=O)O)C2=O)C(C)(C)c2ccccc21,148*,-17,41*,111*,12*
CC(=O)Nc1ccc(-c2cn3c(n2)SCC3)cc1,1,-8,/,1,/
CC1=C/C(=N\OS(=O)(=O)c2ccccc2)C(C(C)C)=CC1=O,-1,-5,3,-2,35*
COc1ccc(C2(C)NC(=O)N(CC(=O)c3cc(C)n(C4CC4)c3C)C2=O)cc1 (stereo unspecified),45*,-16,/,49*,/
SMILES,V1aR counter,OXTR potentiate,TRPN1 ag,OXTR agonist,TRPML3 agonist
O=S(=O)(c1ccc(S(=O)(=O)N2CCCC2)cc1)N1CCCCC1,1,-4,/,1,/
CCOc1ccc(S(=O)(=O)NCCC(=O)OCC(=O)NC(=O)c2cccn2C)cc1,2,-9,/,2,/
Cc1nn(C(C)C(=O)Nc2ccccc2Cl)c(=O)c2nn(-c3ccccc3)c(C)c12 (stereo unspecified),1,0,/,-1,/
O=C(c1cnn(C(=O)CN2CCCC2=O)c1)c1ccccc1O,2,-1,/,0,/
CCOC(=O)C1CCN(C(c2cccnc2)c2c(NC(=O)c3ccco3)sc(C)c2C)CC1 (stereo unspecified),-1,12*,1,-2,-1
Nc1ncnc2c1ncn2[C@@H]1O[C@H](CNCc2ccccc2OCC(=O)N2CCCCC2)[C@@H](O)[C@H]1O,1,1,/,1,/
Cc1cccc(C(=O)OCC(=O)NCC2COc3ccccc3O2)c1 (stereo unspecified),0,5,/,-1,/
CN(C)/C=N/NC(=O)c1ccc(Cl)cc1,1,-1,34*,0,46*
Cc1ccc(/C=N/NC(=O)c2nnn(-c3nonc3N)c2-c2cccs2)cc1,42*,-10,/,56*,/
Cc1c(Nc2ccc(C=O)cc2)c(=O)n(-c2ccccc2)n1C,1,-1,-1,0,0
CCn1c(C)c(C(=O)O)c2cc(OC)c3ccccc3c21,-1,-12,/,-1,/
COc1cccc(-c2nc(N)nc(SC)c2C#N)c1,-1,-8,1,-2,0
O=C1c2cccc3c(N4CCCCC4)ccc(c23)C(=O)N1c1cccc(O)c1,40*,-13,70*,33*,33*
COc1ccc(Cc2nnc(NC(=O)CSc3ccc(C)cc3)s2)cc1OC,77*,-28,10,57*,2
COc1cc(C(=O)O/N=C2/C=C(C)C(=O)C=C2C)cc(OC)c1OC,-1,-8,0,1,0
COc1ccc(C(=O)NC(=S)NNC(=O)c2ccccc2C)cc1,60*,-22,/,58*,/
CC(Oc1ccc(C(=O)c2ccccc2)cc1)C(=O)Nc1ccc(S(N)(=O)=O)cc1 (stereo unspecified),22*,-11,16,33*,3
C=CCN1C(c2cccc(C(F)(F)F)c2)=CS/C1=C(/C#N)c1nnc(N2CCOCC2)n1-c1ccccc1,0,-7,22*,-2,61*
CN(C)Cc1c(O)ccc2ccccc12,0,-2,-2,2,1
COc1cc(/C=C(\C#N)c2nc3c(s2)CCCC3)ccc1O,57*,-24,6,60*,11
C#CCOCCOCCOCCNc1nc(N2CCN(C(=O)CCCCCCCCCCNC(=O)[C@H]([C@@H](C)CC)n3cc(CCCCCN)nn3)CC2)nc(N2CCN(C(=O)CCCCCCCCCCNC(=O)[C@@H]([C@H](C)O)n3cc(C)nn3)CC2)n1,58*,-13,/,37*,/
CCn1c(=O)c(C(=O)NNC(=O)c2ccccc2F)c(O)c2ccccc21,52*,-11,/,28*,/
COc1ccc(C(=O)/C=C/c2ccc(N(C)C)cc2)c(OC)c1,154*,-23,44*,135*,20*
O=C(CN1C(=O)C2C3CC(C(Br)C3Br)C2C1=O)N1CCN(Cc2ccccc2)CC1 (stereo unspecified),1,-17,27*,15,8
Cc1ccc(N2C(=O)c3cccc4c(N)ccc(c34)C2=O)c2cccnc12,139*,-34,182*,133*,28*

# High-throughput results (PubChem BioAssay)
